From ChEMBL document CHEMBL4130559, “Structure-Based Discovery of Thiosemicarbazone Metalloproteinase Inhibitors for Hemorrhage Treatment in Snakebites” (ACS Med Chem Lett, 2017)

Tests used:
[1] = target: T1, Snake venom metalloproteinase neuwiedase (Bothrops pauloensis, UniProt Q9I9R4); experiment: Inhibition of Bothrops pauloensis MP1 assessed as reduction in azocaseinolytic activity after 30 mins
T1 sequence (Q9I9R4 whole entry): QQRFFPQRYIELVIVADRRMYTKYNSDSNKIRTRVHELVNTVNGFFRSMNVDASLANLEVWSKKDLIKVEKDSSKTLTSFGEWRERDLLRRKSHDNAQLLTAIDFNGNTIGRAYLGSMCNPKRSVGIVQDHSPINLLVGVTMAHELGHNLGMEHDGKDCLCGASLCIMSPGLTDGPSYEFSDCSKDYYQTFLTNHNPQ
Outline: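 Purified BpMP-I (7.5 μg per reaction) was preincubated with compound for 30 min at 37 °C. It was then added to azocasein (1 mg/mL) in 0.05 M Tris–HCl pH 7.8 with 0.15 M NaCl and incubated for 30 min at 37 °C. The reaction was stopped with 20% TCA, held 30 min at room temperature and centrifuged. Supernatant was read at A405. IC50 is the concentration giving 50% loss of azocaseinolytic activity.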

Snake venom [2] = experiment: Antihemorrhagic activity in Bothrops pauloensis crude venom injected Swiss mouse assessed as reduction in hemorrhagic halo at 1:1 venom to compound ratio administered via intradermal route; type: functional; parameters: scale not given: the % may be the effect or the level left
Snake venom [3] = experiment: Antihemorrhagic activity in Bothrops pauloensis crude venom injected Swiss mouse assessed as reduction in hemorrhagic halo at 1:5 venom to compound ratio administered via intradermal route; type: functional; parameters: scale not given: the % may be the effect or the level left
Snake venom [4] = experiment: Antihemorrhagic activity in Bothrops pauloensis crude venom injected Swiss mouse assessed as reduction in hemorrhagic halo at 1:10 venom to compound ratio administered via intradermal route; type: functional; parameters: scale not given: the % may be the effect or the level left
Snake venom [5] = experiment: Antihemorrhagic activity in Bothrops pauloensis crude venom injected Swiss mouse assessed as reduction in hemorrhagic halo at 1:1 to 1:20 venom to compound ratio administered via intradermal route; type: functional
Snake venom [6] = experiment: Antihemorrhagic activity in Bothrops pauloensis crude venom injected Swiss mouse assessed as reduction in hemorrhagic halo at 1:10 venom to compound ratio administered via intradermal route 10 mins after venom injection; type: functional; parameters: scale not given: the % may be the effect or the level left
Outline: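 Treatment protocol in Swiss male mice (n = 4, 18–22 g). B. pauloensis crude venom (16.3 μg, two minimum hemorrhagic doses) was injected intradermally in the dorsal region. Compound followed 10 min later by the same route at 1:10 venom/compound (w/w). At 150 min the mice were anesthetized and killed, and the skin halo was measured by caliper. Results are percent inhibition versus venom-only controls, mean ± SD.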

Snake venom [7] = experiment: Antihemorrhagic activity in Bothrops pauloensis crude venom injected Swiss mouse assessed as reduction in hemorrhagic halo at 1:20 venom to compound ratio administered via intradermal route; type: functional

Structure (SMILES) | IC50 ([1]; read-out: IC50) [mM] | IC50 [1] | also measured
COc1ccc(/C(CCCC(=O)O)=N/NC(N)=S)cc1 | 0.00177 | – | Activity (Snake venom [2]): 41%; Activity (Snake venom [3]): 84%; Activity (Snake venom [4]): 100%; Activity (Snake venom [5]): Dose-dependent effect; Activity (Snake venom [6]): 31%; inhibition (INH) (Snake venom [7]): 100%
COc1ccc(/C(CCC(=O)O)=N/NC(N)=S)cc1 | 0.0791 | – | inhibition (INH) (Snake venom [7]): 43%
COc1ccc(/C=N/NC(N)=S)cc1 | 3.01 | – | –
NC(=S)N/N=C/c1ccc(Br)cc1 | 3.14 | – | –
NC(=O)N/N=C/c1ccc(C(=O)O)cc1 | – | Not Active | –
COc1ccc(/C=N/NC(N)=O)cc1 | – | Not Active | –
COc1ccc(/C=N/NC(N)=S)cc1O | 3.41 | – | –
NC(=S)N/N=C/c1ccc(Cl)cc1 | 4.25 | – | –
NC(=O)N/N=C/c1ccc(O)cc1 | – | Not Active | –
NC(=O)N/N=C/c1ccc(Cl)cc1 | – | Not Active | –
c1cnc2c(c1)ccc1cccnc12 [PHENANTHROLINE] | 0.47 | – | –
NC(=O)N/N=C/c1ccc(O)cc1O | – | Not Active | –
NC(=O)N/N=C/c1cccc(O)c1 | – | Not Active | –
NC(=S)N/N=C/c1ccccc1 [PHENYLTHIOSEMICARBAZONE] | 4.22 | – | –
